# Data published in ChEMBL document CHEMBL1123489, “Antineoplastic activity of 3'-(chloroethyl)nitrosourea analogues of 2'-deoxyuridine and 2'-deoxy-5-fluorouridine” (J Med Chem, 1986).
# Experiments:
# [1] = tested on: L1210; experiment: Compound was tested in vitro for cytotoxicity against L1210 leukemia cells in tumor bearing mice.; type: functional; settings: Mus musculus, read-out: ED50 (the source's name)
# How it was run: (§1)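 Mouse L1210 cells grown in suspension in Fischer's medium with 10% horse serum, 37 °C, 5% CO2. Exponential-phase cells at 2 × 10⁴ cells/mL exposed to compound. Cell number counted against drug-free control after 24, 48 and 72 h. ED50 (concentration inhibiting growth by 50%) estimated from dose-response curves from replicate independent experiments.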
# [2] = tested on: L1210; experiment: Compound was tested in vitro for carbomoylating activity against L1210 leukemia cells in tumor bearing mice; type: functional, Mus musculus
# How it was run: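 Extent of carbamoylation of 5'-amino-5'-deoxythymidine measured after incubation with nitrosourea for 6 h at 37 °C in phosphate-buffered saline. Activity expressed relative to BCNU (set at 1.00). Three determinations per compound.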
# [3] = Half-life, determined by incubation at 37 degree celsius in PBS (pH 7.4)
# [4] = tested on: L1210; experiment: Compound was tested in vitro for alkylating activity against L1210 leukemia cells in tumor bearing mice; type: functional, Mus musculus
# How it was run: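 4-(4-Nitrobenzyl)pyridine alkylation measured after 120 min at 37 °C, pH 6.4. Activity expressed relative to BCNU (set at 1.00). Three determinations per compound.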
# [5] = tested on: L1210; experiment: Effect on the survival time of mice bearing L1210 leukemia at a dose of 80 mg/kg on 30th day; type: functional, Mus musculus
# [6] = tested on: L1210; experiment: Effect on the survival time of mice bearing L1210 leukemia at a dose of 40 mg/kg on 30th day; type: functional, Mus musculus
# [7] = tested on: L1210; experiment: Effect on the survival time of mice bearing L1210 leukemia at a dose of 40 mg/kg; type: functional, Mus musculus
# How it was run: (§2)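 L1210 ascites cells from 7-day growths in donor CDF1 female mice were diluted in isotonic saline, and about 10^5 cells were injected i.p. Drug was given as one i.p. injection in isotonic saline, 24 h after implantation. Groups held five or six weight-matched mice, with saline vehicle controls. T/C × 100 = treated/control survival time in dying animals; >60-day survivors counted.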
# [8] = tested on: L1210; experiment: Effect on the survival time of mice bearing L1210 leukemia at a dose of 20 mg/kg on 30th day; type: functional, Mus musculus
# [9] = tested on: L1210; experiment: Effect on the maximum weight loss of mice bearing L1210 leukemia at a dose of 40 mg/kg on days 5-8
# [10] = tested on: L1210; experiment: Effect on the maximum weight loss of mice bearing L1210 leukemia at a dose of 20 mg/kg; settings: Mus musculus
# [11] = tested on: L1210; experiment: Effect on the maximum weight loss of mice bearing L1210 leukemia at a dose of 80 mg/kg on days 9; type: functional, Mus musculus
# [12] = tested on: L1210; experiment: Effect on the survival time of mice bearing L1210 leukemia at a dose of 80 mg/kg; type: functional, Mus musculus; how it was run: as §2
# [13] = tested on: L1210; experiment: Effect on the survival time of mice bearing L1210 leukemia at a dose of 20 mg/kg; type: functional, Mus musculus; how it was run: as §2
# [14] = tested on: L1210; experiment: Effect on the maximum weight loss of mice bearing L1210 leukemia at a dose of 40 mg/kg on days 6-8
# [15] = tested on: L1210; experiment: Effect on the maximum weight loss of mice bearing L1210 leukemia at a dose of 80 mg/kg on days 11; type: functional, Mus musculus
# [16] = tested on: L1210; experiment: Compound was tested in vitro for cytotoxicity against L1210 leukemia cells in tumor bearing mice; type: functional; settings: Mus musculus, read-out: ED50 (the source's name); how it was run: as §1
smiles,measurement,setting,value
N[C@H]1C[C@H](n2ccc(=O)[nH]c2=O)O[C@@H]1CO,EC50,[1],18 µM
Cc1cn(C2CC(NC(=O)N(CCCl)N=O)C(CO)O2)c(=O)[nH]c1=O (stereo not given),Activity,[2],0.85
same,EC50,[1],1.5 µM
same,half-life,[3],37.3 min
same,Activity,[4],2
Cc1cn([C@H]2C[C@H](N)[C@@H](CO)O2)c(=O)[nH]c1=O [3-AMINO- 3-DEOXYTHYMIDINE],EC50,[1],0.8 µM
O=NN(CCCl)C(=O)N[C@@H]1CC(n2cc(F)c(=O)[nH]c2=O)O[C@@H]1CO (stereo not given in full),Body weight,[5],21.3 g
same,Body weight,[6],22.1 g
same,Average survival days,[7],14
same,Body weight,[7],19.5 g
same,T/C,[7],167%
same,Weight change,[7],5%
same,Body weight,[8],22 g
same,Activity,[2],0.77
same,EC50,[1],2.5 µM
same,Max weight loss,[9],3%
same,half-life,[3],36.1 min
same,Activity,[4],1.78
same,Max weight loss,[10],None
same,Max weight loss,[11],14%
same,Average survival days,[12],9
same,Body weight,[12],20.5 g
same,T/C,[12],107%
same,Weight change,[12],4%
same,Average survival days,[13],18.7
same,Body weight,[13],26.1 g
same,T/C,[13],223%
same,Weight change,[13],4%
O=NN(CCCl)C(=O)N[C@@H]1CC(n2ccc(=O)[nH]c2=O)O[C@@H]1CO (stereo not given in full),Body weight,[5],20.8 g
same,Max weight loss,[14],2%
same,Body weight,[6],22.1 g
same,Average survival days,[7],31
same,Body weight,[7],19 g
same,T/C,[7],369%
same,Weight change,[7],5%
same,Body weight,[8],22 g
same,Activity,[2],0.85
same,Max weight loss,[15],21%
same,half-life,[3],27.3 min
same,Activity,[4],1.65
same,EC50,[16],12.5 µM
same,Max weight loss,[10],None
same,Average survival days,[12],8.3
same,Body weight,[12],19.5 g
same,T/C,[12],99%
same,Weight change,[12],13%
same,Average survival days,[13],20.4
same,Body weight,[13],18.8 g
same,T/C,[13],243%
same,Weight change,[13],9%
NC1CC(n2cc(F)c(=O)[nH]c2=O)OC1CO (stereo not given),EC50,[1],15 µM
O=NN(CCCl)C(=O)NCCCl [CARMUSTINE],Activity,[2],1
same,EC50,[1],4 µM
same,half-life,[3],50 min
same,Activity,[4],1
